According to ChEMBL document CHEMBL2384906, “Biological activity, design, synthesis and structure activity relationship of some novel derivatives of curcumin containing sulfonamides” (Eur J Med Chem, 2013):
In brackets after ≈: the same amount, converted by molar mass. Activity calls are given as the source filed them. The calls are words filed in the database; no cut-off is given here.

Legend:
Aspergillus flavus [1] = assay: Antifungal activity against Aspergillus flavus MTCC 1021 assessed as zone of inhibition at 80 uM after 48 hrs by disc diffusion method; type: functional; conditions: MTCC 1021, 48 h, read-out: IZ
Summary of the method: (§1)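 Spores from 4-day potato dextrose agar cultures, suspended in sterile water at 1.5 × 10⁵ CFU/mL. 0.2 mL was spread on potato dextrose agar. 5 mm filter-paper discs soaked with test compound were laid on the lawn. Incubation was 48 h at 28 °C, then the inhibition zone was measured in mm. Fluconazole was the positive control and acetone the negative control.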

Salmonella typhi [2] = assay: Antimicrobial activity against Salmonella typhi ATCC 23564 assessed as diameter of inhibition zone at 80 uM after 24 hrs by Kirby -Baur disc diffusion method; type: functional, Salmonella enterica subsp. enterica serovar Typhi; conditions: Salmonella enterica, ATCC 23564, 24 h; read-out: DIZ
Curvularia lunata [3] = assay: Antifungal activity against Curvularia lunata MTCC 581 assessed as zone of inhibition at 20 uM after 48 hrs by disc diffusion method; type: functional; conditions: MTCC 581, 48 h, read-out: IZ; summary of the method: as §1
Trichoderma viride [4] = assay: Antifungal activity against Trichoderma viride MTCC 1107 after 48 hrs; type: functional; conditions: MTCC 1107, 48 h
Aspergillus flavus [5] = assay: Antifungal activity against Aspergillus flavus MTCC 1021 assessed as zone of inhibition at 40 uM after 48 hrs by disc diffusion method; type: functional; conditions: MTCC 1021, 48 h, read-out: IZ; summary of the method: as §1
Staphylococcus aureus [6] = assay: Antimicrobial activity against Staphylococcus aureus ATCC 11632 assessed as diameter of inhibition zone at 80 uM after 24 hrs by Kirby -Baur disc diffusion method; type: functional; conditions: ATCC 11632, 24 h, read-out: DIZ
Summary of the method: (§2)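 Kirby-Bauer disc diffusion was used. Acetone stocks (160 µM) were serially doubled down to 80, 40 and 20 µM. 4 µL of each went onto 5 mm sterile paper discs, which were dried 30 min at 50 °C. Inoculum was 1.5 × 10⁸ CFU/mL diluted to 3 × 10² CFU/mL, and 50 µL was spread on Mueller-Hinton agar. After 24 h at 37 °C the inhibition-zone diameter was measured. Ciprofloxacin served as positive control.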

Bacillus cereus [7] = assay: Antimicrobial activity against Bacillus cereus MTCC 7350 assessed as diameter of inhibition zone at 80 uM after 24 hrs by Kirby -Baur disc diffusion method; type: functional; conditions: MTCC 7350, 24 h, read-out: DIZ; summary of the method: as §2
HeLa = assay: Cytotoxicity against human HeLa cells after 24 hrs by MTT assay; type: functional, cell-based
Summary of the method: (§3)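 The MTT assay seeded 5 × 10⁴ cells per well and grew them 24 h in RPMI 1640 with compound at 2.5–200 µM. Medium without cells was the blank and adriamycin the positive control. MTT was added for 4 h at 37 °C, formazan was solubilised, and absorbance was read at 570 nm. IC50 is the concentration that cuts viability 50% against untreated cells.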

Pseudomonas aeruginosa [8] = assay: Antimicrobial activity against Pseudomonas aeruginosa ATCC 15499 after 24 hrs by broth micro serial dilution method; type: functional; conditions: ATCC 15499, 24 h
Summary of the method: (§4)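 This was broth microdilution in autoclaved Mueller-Hinton broth. 150 µL of compound per well was serially diluted […], and 50 µL of test organism was added. Plates were incubated 24 h at 37 °C and optical density was read.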

HCT-116 = assay: Cytotoxicity against human HCT116 cells after 24 hrs by MTT assay; type: functional, cell-based; summary of the method: as §3
Trichoderma viride [9] = assay: Antifungal activity against Trichoderma viride MTCC 1107 assessed as zone of inhibition at 40 uM after 48 hrs by disc diffusion method; type: functional; conditions: MTCC 1107, 48 h, read-out: IZ; summary of the method: as §1
Salmonella typhi [10] = assay: Antimicrobial activity against Salmonella typhi ATCC 23564 assessed as diameter of inhibition zone at 40 uM after 24 hrs by Kirby -Baur disc diffusion method; type: functional; conditions: Salmonella enterica subsp. enterica serovar Typhi
Curvularia lunata [11] = assay: Antifungal activity against Curvularia lunata MTCC 581 assessed as zone of inhibition at 80 uM after 48 hrs by disc diffusion method; type: functional; conditions: MTCC 581, 48 h, read-out: IZ; summary of the method: as §1
Bacillus cereus [12] = assay: Antimicrobial activity against Bacillus cereus MTCC 7350 after 24 hrs by broth micro serial dilution method; type: functional; conditions: MTCC 7350, 24 h; summary of the method: as §4
Escherichia coli [13] = assay: Antimicrobial activity against Escherichia coli ATCC 35218 assessed as diameter of inhibition zone at 80 uM after 24 hrs by Kirby -Baur disc diffusion method; type: functional; conditions: ATCC 35218, 24 h, read-out: DIZ; summary of the method: as §2
HepG2 = assay: Cytotoxicity against human HepG2 cells after 24 hrs by MTT assay; type: functional, cell-based; summary of the method: as §3
Aspergillus niger [14] = assay: Antifungal activity against Aspergillus niger MTCC 1108 assessed as zone of inhibition at 20 uM after 48 hrs by disc diffusion method; type: functional; summary of the method: as §1
Trichoderma viride [15] = assay: Antifungal activity against Trichoderma viride MTCC 1107 assessed as zone of inhibition at 80 uM after 48 hrs by disc diffusion method; type: functional; conditions: MTCC 1107, 48 h, read-out: IZ; summary of the method: as §1
Aspergillus flavus [16] = assay: Antifungal activity against Aspergillus flavus MTCC 1021 after 48 hrs; type: functional; conditions: MTCC 1021, 48 h
Aspergillus niger [17] = assay: Antifungal activity against Aspergillus niger MTCC 1108 assessed as zone of inhibition at 80 uM after 48 hrs by disc diffusion method; type: functional; conditions: MTCC 1108, 48 h, read-out: IZ; summary of the method: as §1
Escherichia coli [18] = assay: Antimicrobial activity against Escherichia coli ATCC 35218 assessed as diameter of inhibition zone at 40 uM after 24 hrs by Kirby -Baur disc diffusion method; type: functional; summary of the method: as §2
Pseudomonas aeruginosa [19] = assay: Antimicrobial activity against Pseudomonas aeruginosa ATCC 15499 assessed as diameter of inhibition zone at 20 uM after 24 hrs by Kirby -Baur disc diffusion method; type: functional; summary of the method: as §2
Pseudomonas aeruginosa [20] = assay: Antimicrobial activity against Pseudomonas aeruginosa ATCC 15499 assessed as diameter of inhibition zone at 80 uM after 24 hrs by Kirby -Baur disc diffusion method; type: functional; conditions: ATCC 15499, 24 h, read-out: DIZ; summary of the method: as §2
Staphylococcus aureus [21] = assay: Antimicrobial activity against Staphylococcus aureus ATCC 11632 assessed as diameter of inhibition zone at 20 uM after 24 hrs by Kirby -Baur disc diffusion method; type: functional; summary of the method: as §2
QG-56 = assay: Cytotoxicity against human QG56 cells after 24 hrs by MTT assay; type: functional, cell-based; summary of the method: as §3
Staphylococcus aureus [22] = assay: Antimicrobial activity against Staphylococcus aureus ATCC 11632 assessed as diameter of inhibition zone at 40 uM after 24 hrs by Kirby -Baur disc diffusion method; type: functional; summary of the method: as §2
Escherichia coli [23] = assay: Antimicrobial activity against Escherichia coli ATCC 35218 after 24 hrs by broth micro serial dilution method; type: functional; conditions: ATCC 35218, 24 h; summary of the method: as §4
Bacillus cereus [24] = assay: Antimicrobial activity against Bacillus cereus MTCC 7350 assessed as diameter of inhibition zone at 40 uM after 24 hrs by Kirby -Baur disc diffusion method; type: functional; summary of the method: as §2
Salmonella typhi [25] = assay: Antimicrobial activity against Salmonella typhi ATCC 23564 assessed as diameter of inhibition zone at 20 uM after 24 hrs by Kirby -Baur disc diffusion method; type: functional; conditions: Salmonella enterica subsp. enterica serovar Typhi
Salmonella typhi [26] = assay: Antimicrobial activity against Salmonella typhi ATCC 23564 after 24 hrs by broth micro serial dilution method; type: functional, Salmonella enterica subsp. enterica serovar Typhi; conditions: Salmonella enterica, ATCC 23564, 24 h
Aspergillus flavus [27] = assay: Antifungal activity against Aspergillus flavus MTCC 1021 assessed as zone of inhibition at 20 uM after 48 hrs by disc diffusion method; type: functional; summary of the method: as §1
Aspergillus niger [28] = assay: Antifungal activity against Aspergillus niger MTCC 1108 assessed as zone of inhibition at 40 uM after 48 hrs by disc diffusion method; type: functional; summary of the method: as §1
Escherichia coli [29] = assay: Antimicrobial activity against Escherichia coli ATCC 35218 assessed as diameter of inhibition zone at 20 uM after 24 hrs by Kirby -Baur disc diffusion method; type: functional; summary of the method: as §2
Aspergillus niger [30] = assay: Antifungal activity against Aspergillus niger MTCC 1108 after 48 hrs; type: functional; conditions: MTCC 1108, 48 h
Curvularia lunata [31] = assay: Antifungal activity against Curvularia lunata MTCC 581 after 48 hrs; type: functional; conditions: MTCC 581, 48 h
Pseudomonas aeruginosa [32] = assay: Antimicrobial activity against Pseudomonas aeruginosa ATCC 15499 assessed as diameter of inhibition zone at 40 uM after 24 hrs by Kirby -Baur disc diffusion method; type: functional; conditions: ATCC 15499, 24 h, read-out: DIZ; summary of the method: as §2
Staphylococcus aureus [33] = assay: Antimicrobial activity against Staphylococcus aureus ATCC 11632 after 24 hrs by broth micro serial dilution method; type: functional; conditions: ATCC 11632, 24 h; summary of the method: as §4
Curvularia lunata [34] = assay: Antifungal activity against Curvularia lunata MTCC 581 assessed as zone of inhibition at 40 uM after 48 hrs by disc diffusion method; type: functional; conditions: MTCC 581, 48 h, read-out: IZ; summary of the method: as §1
Trichoderma viride [35] = assay: Antifungal activity against Trichoderma viride MTCC 1107 assessed as zone of inhibition at 20 uM after 48 hrs by disc diffusion method; type: functional; conditions: MTCC 1107, 48 h, read-out: IZ; summary of the method: as §1
Bacillus cereus [36] = assay: Antimicrobial activity against Bacillus cereus MTCC 7350 assessed as diameter of inhibition zone at 20 uM after 24 hrs by Kirby -Baur disc diffusion method; type: functional; summary of the method: as §2
Mus musculus = assay: Antiinflammatory activity in mouse assessed as inhibition of carrageenan-induced increase in paw volume at 200 mg/kg administered 1 hr prior to carrageenan challenge measured after 3 hrs relative to control; type: functional
Summary of the method: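 Mice were fasted 2 h and placed in groups of five. Controls received saline i.p. Phenylbutazone was given at 100 mg/kg i.p., curcumin at 200 mg/kg i.p., and derivatives at 200 mg/kg. After 1 h, 0.1 mL of 1% carrageenan in saline was injected subplantar into the right hind paw. Paw volume was followed by plethysmometer for 3 h, and % inhibition was calculated as (Vc − Vt)/Vc × 100.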

COc1cc(/C=C/C(=O)C(/N=N/c2ccc(S(=O)(=O)Nc3cc(C)on3)cc2)=C(O)/C=C/c2ccc(O)c(OC)c2)ccc1O
zone of inhibition at 80 µM (Aspergillus flavus [1]): 10 mm
zone of inhibition at 80 µM (Salmonella typhi [2]): 9 mm
zone of inhibition at 20 µM (Curvularia lunata [3]): 9 mm
MIC (Trichoderma viride [4]): 80 µM (≈ 50.6 µg/mL)
zone of inhibition at 40 µM (Aspergillus flavus [5]): 9 mm
zone of inhibition at 80 µM (Staphylococcus aureus [6]): 9 mm
zone of inhibition at 80 µM (Bacillus cereus [7]): 9 mm
IC50 (HeLa): > 100 µM
MIC (Pseudomonas aeruginosa [8]): > 80 µM
IC50 (HCT-116): Not Active
zone of inhibition at 40 µM (Trichoderma viride [9]): 11 mm
diameter of the inhibition zone (DIZ) (Salmonella typhi [10]): inactive
zone of inhibition at 80 µM (Curvularia lunata [11]): 13 mm
MIC (Bacillus cereus [12]): > 80 µM
zone of inhibition at 80 µM (Escherichia coli [13]): 11 mm
IC50 (HepG2): Not Active
inhibition zone (IZ) (Aspergillus niger [14]): inactive
zone of inhibition at 80 µM (Trichoderma viride [15]): 13 mm
MIC (Aspergillus flavus [16]): 80 µM (≈ 50.6 µg/mL)
zone of inhibition at 80 µM (Aspergillus niger [17]): 12 mm
diameter of the inhibition zone (DIZ) (Escherichia coli [18]): inactive
diameter of the inhibition zone (DIZ) (Pseudomonas aeruginosa [19]): inactive
zone of inhibition at 80 µM (Pseudomonas aeruginosa [20]): 9 mm
diameter of the inhibition zone (DIZ) (Staphylococcus aureus [21]): inactive
IC50 (QG-56): Not Active
diameter of the inhibition zone (DIZ) (Staphylococcus aureus [22]): inactive
MIC (Escherichia coli [23]): > 80 µM
diameter of the inhibition zone (DIZ) (Bacillus cereus [24]): inactive
diameter of the inhibition zone (DIZ) (Salmonella typhi [25]): inactive
MIC (Salmonella typhi [26]): > 80 µM
inhibition zone (IZ) (Aspergillus flavus [27]): inactive
inhibition zone (IZ) (Aspergillus niger [28]): inactive
diameter of the inhibition zone (DIZ) (Escherichia coli [29]): inactive
MIC (Aspergillus niger [30]): > 80 µM
MIC (Curvularia lunata [31]): 80 µM (≈ 50.6 µg/mL)
zone of inhibition at 40 µM (Pseudomonas aeruginosa [32]): 9 mm
MIC (Staphylococcus aureus [33]): > 80 µM
zone of inhibition at 40 µM (Curvularia lunata [34]): 11 mm
zone of inhibition at 20 µM (Trichoderma viride [35]): 9 mm
diameter of the inhibition zone (DIZ) (Bacillus cereus [36]): inactive
inhibition in vivo at 200 mg/kg (Mus musculus): 14.5%
